From ChEMBL document CHEMBL1124043, “Pyrido[2,1-b]quinazolinecarboxamide derivatives as platelet activating factor antagonists” (J Med Chem, 1988)

Columns and labels:
[1] = system: Platelet-activating factor receptor (Canis familiaris); assay: Percent inhibition of binding of platelet activating factor (PAF) to dog platelets using [3H]PAF as radioligand at a concentration of 1 uM; conditions: Canis lupus familiaris
[2] = Relative rate of hydrolysis in squirrel monkey whole liver homogenates; assay type: ADME, tissue-based; conditions: saimiri, tissue homogenate
Procedure, shortened: (§1)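 Whole liver homogenate, equivalent to 21 mg fresh liver, in 40 mM potassium phosphate pH 7.4 with 0.4 mM substrate, final volume 1.0 mL. Incubated 10 min at 37 °C, then quenched with acetonitrile-methanol (9:1). Amine product measured in the supernatant by HPLC. Unincubated and no-substrate controls run in parallel. Rate expressed as nmol formed/10 min per 21 mg liver.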

Cavia porcellus = organism: Cavia porcellus; assay: Relative rate of hydrolysis in guinea pig whole liver homogenates; assay type: ADME
Procedure, shortened: as §1

Canis familiaris = organism: Canis familiaris; assay: Relative rate of hydrolysis in dog whole liver homogenates; assay type: ADME, Canis lupus familiaris
Procedure, shortened: as §1

Structure (SMILES) | inhibition [1] [%] | Relative rate [2] | Relative rate (Cavia porcellus) | Relative rate (Canis familiaris)
CC(CCCc1cccnc1)NC(=O)c1ccc2nc3ccc(C(C)C)cc3c(=O)n2c1 (racemic) |  | 0.49 | 0.35 | 1.9
CC(C)c1ccc2nc3ccc(C(=O)NCCCCCc4cccnc4)cn3c(=O)c2c1 | 9 |  |  | 
Cc1cc2nc3ccc(C(=O)NCCCCc4ccccc4)cn3c(=O)c2cc1C | 4 |  |  | 
CC(C)c1ccc2nc3ccc(S(=O)(=O)NCCCCc4cccnc4)cn3c(=O)c2c1 | 7 |  |  | 
CC(C)c1ccc2nc3ccc(C(=O)N[C@@H](C)CCCc4cccnc4)cn3c(=O)c2c1 |  | 0.26 | 0.5 | 1.9
CC(C)c1ccc2nc3ccc(C(=O)NCCCCc4cccnc4)cn3c(=O)c2c1 |  |  | 1 | 
Cc1cc2nc3ccc(C(=O)NCCCCc4cnc[n+](C)c4)cn3c(=O)c2cc1C | 0 |  |  | 
Cc1cc2nc3ccc(C(=O)NCCCCc4ccc[n+](C)c4)cn3c(=O)c2cc1C | 0 |  |  | 
CC(C)c1ccc2nc3ccc(C(=O)N[C@H](C)CCCc4cccnc4)cn3c(=O)c2c1 |  | < 0.01 | 0.063 | < 0.01

More lines, now with the values ahead:

inhibition [1] [%] | Relative rate [2] | Relative rate (Cavia porcellus) | Relative rate (Canis familiaris) | Structure (SMILES)
5 |  |  |  | CC(C)c1ccc2nc3ccc(C(=O)NCCCc4cccnc4)cn3c(=O)c2c1
19 |  |  |  | CC(C)c1ccc2nc3ccc(C(=O)NCCCCCCCc4cccnc4)cn3c(=O)c2c1
 |  | < 0.01 |  | CC(C)c1ccc2nc3ccc(C(=O)NC(C)(C)CCCc4cccnc4)cn3c(=O)c2c1
15 |  |  |  | CC(C)c1ccc2nc3ccc(CCCCCCc4cccnc4)cn3c(=O)c2c1
15 |  |  |  | CC(C)c1ccc2nc3ccc(CNCCCCc4cccnc4)cn3c(=O)c2c1
